# Tests used:
# [1] = target: T1, Estrogen receptor (Mus musculus) (UniProt O08537+P19785); test: Estrogenic activity in mouse uterotrophic assay at 625 ug as uterus dry weight (mg)/body weight (g) *100; assay type: functional, tissue-based
# Method in brief: (§1)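 Mouse uterotrophic test with the compound alone given sc on 3 consecutive days (dose per animal). Uterus dry weight (mg)/body weight (g) × 100 was measured 24 h after the last injection, as mean ± SD of 10 animals. Significance by Wilcoxon–Mann–Whitney U test.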
# [2] = target: T1, Estrogen receptor (Mus musculus); test: Anti-estrogenic activity in mouse uterotrophic assay at 25 ug as uterus dry weight (mg)/body weight (g) *100; assay type: functional, tissue-based
# Method in brief: (§2)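 Mice dosed sc on 3 consecutive days (dose per animal), together with […] estrone per animal per day. Uterus dry weight (mg)/body weight (g) × 100 was taken 24 h after the last injection, as mean ± SD of 10 animals. Significance by Wilcoxon–Mann–Whitney U test.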
# [3] = target: T1, Estrogen receptor (Mus musculus); test: Percent inhibition in anti-uterotrophic assay in mice at 625 ug; assay type: functional; method in brief: as §2
# [4] = target: T1, Estrogen receptor (Mus musculus); test: Anti-estrogenic activity in mouse uterotrophic assay at 1 ug as uterus dry weight (mg)/body weight (g) *100; assay type: functional, tissue-based; method in brief: as §2
# [5] = target: T1, Estrogen receptor (Mus musculus); test: Percent inhibition in anti-uterotrophic assay in mice at 25 ug; assay type: functional; method in brief: as §2
# MDA-MB-231 [6] = test: Growth inhibition of hormone independent MDA-MB 231 human breast cancer cells at 1x10E-5 M
# Rattus norvegicus [7] = test: Percent complete remission of DMBA-induced hormone dependent mammary carcinoma in rats at 2 mg/kg in 9 animals; assay type: functional
# Method in brief: (§3)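 Sprague-Dawley rats bearing established DMBA-induced mammary carcinomas that arose 5–10 weeks after DMBA. Dosed sc as one daily dose Monday to Thursday and a double dose on Friday. Controls got vehicle alone. Tumor area was followed over treatment.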
# Rattus norvegicus [8] = test: Progressive DMBA-induced hormone dependent mammary carcinoma tumors in rats at 2 mg/kg in 9 animals; assay type: functional; method in brief: as §3
# [9] = target: T1, Estrogen receptor (Mus musculus); test: Percent inhibition in anti-uterotrophic assay in mice at 125 ug; assay type: functional; method in brief: as §2
# [10] = target: T1, Estrogen receptor (Mus musculus); test: Estrogenic activity in mouse uterotrophic assay at 5 ug as uterus dry weight (mg)/body weight (g) *100; assay type: functional, tissue-based; method in brief: as §1
# [11] = target: T1, Estrogen receptor (Mus musculus); test: Anti-estrogenic activity in mouse uterotrophic assay at 5 ug as uterus dry weight (mg)/body weight (g) *100; assay type: functional, tissue-based; method in brief: as §2
# [12] = target: T1, Estrogen receptor (Mus musculus); test: Percent inhibition in anti-uterotrophic assay in mice at 5 ug; assay type: functional; method in brief: as §2
# [13] = target: T1, Estrogen receptor (Mus musculus); test: Estrogenic activity in mouse uterotrophic assay at 1 ug as uterus dry weight (mg)/body weight (g) *100; assay type: functional, tissue-based; method in brief: as §1
# Rattus norvegicus [14] = test: Change in tumor area DMBA-induced hormone dependent mammary carcinoma tumor bearing rats at 2 mg/kg after 7 day therapy in 9 animals; assay type: functional; conditions: in the assay text read “28 day” for “7 day”; method in brief: as §3
# Rattus norvegicus [15] = test: Change in body weight of DMBA-induced hormone dependent mammary carcinoma tumor bearing rats at 2 mg/kg after 7 day therapy in 9 animals; assay type: functional
# [16] = target: T1, Estrogen receptor (Mus musculus); test: Anti-estrogenic activity in mouse uterotrophic assay at 625 ug as uterus dry weight (mg)/body weight (g) *100; assay type: functional, tissue-based; method in brief: as §2
# [17] = target: T1, Estrogen receptor (Mus musculus); test: Estrogenic activity in mouse uterotrophic assay at 125 ug as uterus dry weight (mg)/body weight (g) *100; assay type: functional, tissue-based; method in brief: as §1
# [18] = target: T1, Estrogen receptor (Mus musculus); test: Estrogenic activity in mouse uterotrophic assay at 25 ug as uterus dry weight (mg)/body weight (g) *100; assay type: functional, tissue-based; method in brief: as §1
# [19] = target: T1, Estrogen receptor (Mus musculus); test: Anti-estrogenic activity in mouse uterotrophic assay at 125 ug as uterus dry weight (mg)/body weight (g) *100; assay type: functional, tissue-based; method in brief: as §2
# Rattus norvegicus [20] = test: New tumor development in DMBA-induced hormone dependent mammary carcinoma in rats at 6 mg/kg; assay type: functional; method in brief: as §3
# MDA-MB-231 [21] = test: Inhibition of [3H]thymidine incorporation into hormone independent MDA-MB 231 human breast cancer cells at 1*10^-5 M; assay type: functional
# Method in brief: (§4)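 MDA-MB 231 cells grown in McCoy 5a with 10% newborn calf serum and gentamycin. Replicate plates were switched to 5% serum 1 h before the run. Compounds were added in Me2SO (final 0.1%). Read-out was [3H]thymidine incorporation into TCA-precipitable material.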
# MDA-MB-231 [22] = test: (§5) Inhibition of [3H]thymidine incorporation into hormone independent MDA-MB 231 human breast cancer cells at 1x10E-6M; assay type: functional; method in brief: as §4
# MDA-MB-231 [23] = test: Inhibition of [3H]thymidine incorporation into hormone independent MDA-MB 231 human breast cancer cells at 1x10E-5 M; assay type: functional; method in brief: as §4
# [24] = target: T1, Estrogen receptor (Mus musculus); test: Percent inhibition in anti-uterotrophic assay in mice at 1 ug; assay type: functional; method in brief: as §2
# Rattus norvegicus [25] = test: Initial DMBA-induced hormone dependent mammary carcinoma tumors in rats at 6 mg/kg; assay type: functional; method in brief: as §3
# Rattus norvegicus [26] = test: Partial remission in DMBA-induced hormone dependent mammary carcinoma tumor bearing rats at 2 mg/kg in 9 animals; assay type: functional; method in brief: as §3
# MDA-MB-231 [27] = test: as §5; assay type: functional; method in brief: as §4; remark: listed apart in the source
# Rattus norvegicus [28] = test: Static unchanged DMBA-induced hormone dependent mammary carcinoma tumors in rats at 2 mg/kg in 9 animals; assay type: functional; method in brief: as §3
# T1 sequence (O08537 whole entry, looked up): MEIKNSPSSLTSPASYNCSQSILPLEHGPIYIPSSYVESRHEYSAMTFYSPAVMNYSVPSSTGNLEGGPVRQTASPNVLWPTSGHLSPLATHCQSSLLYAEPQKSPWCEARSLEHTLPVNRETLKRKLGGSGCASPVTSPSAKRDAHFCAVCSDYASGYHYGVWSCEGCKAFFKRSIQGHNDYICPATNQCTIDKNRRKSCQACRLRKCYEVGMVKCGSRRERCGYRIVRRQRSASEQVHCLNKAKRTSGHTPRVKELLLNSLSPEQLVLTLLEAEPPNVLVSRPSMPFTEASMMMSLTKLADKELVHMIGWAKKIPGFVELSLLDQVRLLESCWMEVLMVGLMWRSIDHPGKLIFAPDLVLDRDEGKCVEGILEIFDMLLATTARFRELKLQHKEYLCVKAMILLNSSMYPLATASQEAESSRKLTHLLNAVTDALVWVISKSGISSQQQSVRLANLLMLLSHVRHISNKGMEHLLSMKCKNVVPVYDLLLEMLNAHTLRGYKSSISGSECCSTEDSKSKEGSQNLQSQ
# T1 sequence (P19785 whole entry, looked up): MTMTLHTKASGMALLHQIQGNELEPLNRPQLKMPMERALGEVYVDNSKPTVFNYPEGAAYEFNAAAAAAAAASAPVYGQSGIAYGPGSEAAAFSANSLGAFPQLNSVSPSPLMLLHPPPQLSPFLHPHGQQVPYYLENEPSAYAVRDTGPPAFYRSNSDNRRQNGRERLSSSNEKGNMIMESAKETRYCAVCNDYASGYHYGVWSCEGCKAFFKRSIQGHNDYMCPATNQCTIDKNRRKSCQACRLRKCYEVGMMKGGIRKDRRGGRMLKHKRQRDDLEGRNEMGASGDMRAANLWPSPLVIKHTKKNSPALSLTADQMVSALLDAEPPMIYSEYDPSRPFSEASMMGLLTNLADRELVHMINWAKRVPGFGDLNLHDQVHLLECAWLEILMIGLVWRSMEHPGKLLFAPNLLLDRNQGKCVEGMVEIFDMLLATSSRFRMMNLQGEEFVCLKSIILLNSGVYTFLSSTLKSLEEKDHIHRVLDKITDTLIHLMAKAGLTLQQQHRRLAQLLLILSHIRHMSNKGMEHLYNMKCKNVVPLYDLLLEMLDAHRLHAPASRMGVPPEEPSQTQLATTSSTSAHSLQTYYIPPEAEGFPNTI
smiles,measurement,setting,value
Cn1c(-c2c(Cl)cc(O)cc2Cl)cc2c(Cl)cc(O)cc21,Effect,[1],40.1
same,Effect,[2],42.7
same,inhibition,[3],24%
same,Effect,[4],48.5
same,inhibition,[5],14%
same,T/C,MDA-MB-231 [6],38%
same,Complete remission,Rattus norvegicus [7],19%
same,Progressive tumors,Rattus norvegicus [8],28%
same,inhibition,[9],30%
same,Effect,[10],18.2
same,Effect,[11],45.4
same,inhibition,[12],5%
same,Effect,[13],16
same,Change,Rattus norvegicus [14],24%
same,Change,Rattus norvegicus [15],-2%
same,Effect,[16],39.6
same,Effect,[17],34.4
same,Effect,[18],26
same,Effect,[19],37.7
same,New tumors,Rattus norvegicus [20],24
same,T/C,MDA-MB-231 [21],5%
same,Cell no./dish x10E3,MDA-MB-231 [22],36.4 cpm/dish x10E3
same,Cell no./dish x10E5,MDA-MB-231 [22],10.12
same,T/C,MDA-MB-231 [22],95%
same,Cell no./dish x10E3,MDA-MB-231 [23],2.2 cpm/dish x10E3
same,Cell no./dish x10E5,MDA-MB-231 [23],4.12
same,inhibition,[24],-6%
same,No. of tumors,Rattus norvegicus [25],19
same,Partial remission,Rattus norvegicus [26],28%
same,T/C,MDA-MB-231 [27],88%
same,Static remission,Rattus norvegicus [28],25%

# From ChEMBL document CHEMBL1122306, “2-(Hydroxyphenyl)indoles: a new class of mammary tumor inhibiting compounds” (1983)
